MrgX1 antagonist = human MrgX1 receptor antagonism, primary screen | 310,000 compounds, 1.3% hits | AID 588676 | B-score at 10 µM | Q96LB2 | MRGX1-HEK293 calcium flux, Fluo-4, BAM8-22 antagonism; active compounds read low;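 active = calcium-response B-score plate-corrected more than 3 library SD below zero, starting fluorescence within 5 deviations, no agonist response on first addition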;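 also: peak minus trough fluorescence over baseline after final BAM8-22 challenge near maximal dose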
Target sequence (Q96LB2 whole entry, looked up): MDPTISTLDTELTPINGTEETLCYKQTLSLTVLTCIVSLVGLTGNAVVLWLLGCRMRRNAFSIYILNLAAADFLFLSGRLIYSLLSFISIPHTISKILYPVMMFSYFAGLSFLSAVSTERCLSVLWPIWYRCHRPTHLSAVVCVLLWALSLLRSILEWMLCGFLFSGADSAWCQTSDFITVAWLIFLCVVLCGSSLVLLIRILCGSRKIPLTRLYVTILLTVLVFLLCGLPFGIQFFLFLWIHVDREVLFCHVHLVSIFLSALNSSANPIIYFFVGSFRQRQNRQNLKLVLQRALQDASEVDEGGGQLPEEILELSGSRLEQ
RGS4 act = RGS4 potentiation or activation; HEK293 M3R/inducible RGS4, carbachol calcium flux Fluo4; active compounds read low; B-score at 10 µM; 310,000 compounds, 0.92% hits;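 active = B-score of the integrated calcium signal more than 4 SD below the library mean, with starting fluorescence not abnormally high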;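 also: negative B-score means reduced calcium response which marks RGS4 activation or potentiation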
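test system = HEK293 cells with stable M3R and inducible RGS4 | schedule = recording 10 s baseline at 1 Hz, 100 s post-agonist | technique = Fluo4-AM (2 µM) calcium-flux fluorescence, kinetic read | measure = Agonist-evoked peak-minus-minimum fluorescence over baseline, integrated ratio, B score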
RGS4 inh = human RGS4 inhibition; B-score at 10 µM; AID 463165; HEK293 M3R/RGS4 inducible, Fluo-4 calcium flux; active compounds read high; triggered by carbachol at its EC20; 310,000 compounds, 0.45% hits; P49798;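 active = B-score, a plate-corrected calcium signal, over three deviations above library mean, with baseline fluorescence within five deviations of library mean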;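 also: RGS4 expression induced by doxycycline in cells with stable M3 receptor; B-score is computed from the integrated fluorescence ratio over baseline after carbachol; higher B-score means a larger calcium signal and so more RGS4 inhibition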
MrgX1 agonist = agonists of human MrgX1 receptor; Q96LB2; AID 588627; 310,000 compounds, 0.44% hits; B-score at 10 µM; MrgX1-HEK293 cells, Fluo-4 calcium fluorescence, agonist mode; active compounds read high;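 active = calcium response B-score plate-corrected fluorescence ratio at least 3 library SD, with starting fluorescence B-score inside 5 SD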
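times = overnight plating, then 30 min 37 °C plus 30 min room-temperature dye loading | assay system = stable human MrgX1 HEK293 cell line | input = fifteen thousand cells per well | signal = kinetic calcium dye fluorescence, Fluo-4 NW | dosing = compound delivered in addition one of three | read-out = B-scored fluorescence response ratio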
MrgX1 allo act = human MrgX1 positive allosteric modulation, primary screen; B-score at 10 µM; AID 588675; Q96LB2; MrgX1-HEK293, Fluo-4 calcium flux, FDSS; active compounds read high; 310,000 compounds, 0.63% hits;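 active = plate-corrected calcium response at least 3 library SD above typical, normal starting fluorescence, not activating the receptor alone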;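 also: compound read alongside a low EC10 to EC30 dose of BAM8-22 agonist; peak minus trough fluorescence over baseline measured at the second addition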
* marks the source's active call; other numbers are inactive results; i = inactive. A selection: hits, their analogues and other compounds. The true share with any hit is near 3.5%.

SMILES	MrgX1 antagonist	RGS4 act	RGS4 inh	MrgX1 agonist	MrgX1 allo act
COc1ccc(NS(=O)(=O)c2ccc(O)c(NC(=O)c3ccc(S(=O)(=O)N4CCCC4)cc3)c2)cc1	i	i	i	i	i
CCn1nc(C(=O)Nc2ccccc2N2CCCC2)c2ccccc2c1=O	i	-8.7*	i	i	12*
Cc1c(CCC(=O)N2CCC(C(=O)O)(c3ccccc3)CC2)c(=O)oc2cc3oc4c(c3cc12)CCCC4	-6.2*	i	i	i	i
CCOc1ccccc1NC(=O)NNC(=O)COc1cccc(C)c1C	i	i	i	i	i
Cc1ccc(SCC(=O)Nc2ccc(N3CCN(C)CC3)c(F)c2)c(C)c1	i	-7.6*	i	i	i
CC1CCN(CCCCOc2ccc(Cl)cc2)CC1	i	i	i	i	i
CCN(CC)CCNC(=O)CSc1c2c(nc3cc(Cl)ccc13)CCCC2	i	-7.3*	i	i	i
CCOc1ccc(NC(=O)c2sc3nc(N4CCOCC4)c4c(c3c2N)CC(C)(C)OC4)cc1	i	i	i	i	i
CCCC1=NN2C(=N)/C(=C\c3ccc(OCCOc4ccc(NC(C)=O)cc4)c(OC)c3)C(=O)N=C2S1	i	i	i	i	15*
COc1cc(NC(=O)CN(C)C2CCCCC2)c(C)cc1[N+](=O)[O-]	-5.2*	i	i	i	i
Cc1ccc(C(=O)Nc2ccc(N3CCOCC3)nc2N2CCOCC2)cc1	i	i	i	i	i
O=C(CSc1nnc(-c2cccnc2)o1)N1CCCCC1	i	i	i	i	i
O=C(N/N=C/c1ccc(OC(F)F)cc1)c1cc[n+]([O-])cc1	-6*	i	i	i	i
O=C(NCc1ccc2c(c1)OCO2)C1CC(=O)N(CCc2ccc(F)cc2)C1 (stereo not drawn)	i	i	i	i	i
CCCCCN(C(=O)CCC(=O)OCc1cccc(C(F)(F)F)c1)c1c(N)n(CCCC)c(=O)[nH]c1=O	i	i	i	i	i
Cc1cc(C)cc(N(CCC#N)C(=O)COC(=O)C2CCN(c3ccc(C(F)(F)F)cn3)CC2)c1	i	-7*	i	i	i
O=C(O)CCCCCN1C(=O)/C(=C/c2ccncc2)SC1=S	i	i	i	32*	i
O=C(NCc1ccco1)c1cc2cc(Br)ccc2o1	i	i	i	i	i
CCCc1cc(C(=O)N2CCN(C(c3ccccc3)c3ccccc3)CC2)no1	i	-7.4*	i	i	i
Cc1ccccc1-c1cc(C(=O)Nc2sc(C)c(C)c2C(N)=O)c2ccccc2n1	i	i	6.2*	i	i
CCCCNC(=O)C1CCN(S(=O)(=O)N2CCOCC2)CC1	i	i	i	i	i
COc1ccc(C(C)NC(=O)c2ccc([N+](=O)[O-])cc2)cc1OC (stereo not drawn)	-5.5*	i	i	i	i
COc1ccccc1CN1CCNC(=O)C1CC(=O)NC1CCCCCC1 (stereo not drawn)	i	i	i	i	i
c1ccc2c(c1)[nH]c1c(N3CCCC3)ncnc12	i	i	i	i	i
COc1ccc(CN(C(=O)CSc2nnc(-c3ccccc3F)o2)c2ccc(F)cc2)cc1	i	-7.8*	i	i	i
SMILES	MrgX1 antagonist	RGS4 act	RGS4 inh	MrgX1 agonist	MrgX1 allo act
Cc1ccc(C(=O)OCCc2sc[n+](Cc3ccccc3)c2C)cc1	i	-9.1*	i	i	i
Cc1ccccc1C(=O)O/N=C(\N)Cc1cccs1	i	i	i	i	i
O=C(Cc1ccc(Cl)cc1)Nc1ccccc1N1CCN(C(=O)c2ccccc2)CC1	i	-7.1*	i	i	i
Cc1c(N=C/C=C/c2ccccc2)c(=O)n(-c2ccccc2)n1C	i	-8.7*	i	i	i
CC(NCC(=O)NC(=O)NC1CCCC1)c1ccc(Cl)cc1Cl (stereo not drawn)	i	i	i	i	i
COc1ccc2sc(N(CCCN(C)C)C(=O)c3ccc(S(=O)(=O)N4CCCc5ccccc54)cc3)nc2c1	i	-9.5*	i	i	i
Cc1ccc(NC(=O)CSc2nnc(C3CC3)n2CC2CCCO2)c(C)c1 (stereo not drawn)	i	i	i	i	i
CCOC(=O)N1CCN(c2ccncc2S(=O)(=O)N2CCCCC2)CC1	i	i	i	i	i

Source: PubChem BioAssay
